STAT1 blocker: STAT1 signaling inhibitors, primary screen, cell-based, HTS, luciferase reporter; 200,000 compounds, 0.35% hits; inhibition, % at 5.5 µM; NIH 3T3 STAT1-luciferase reporter, IFN-gamma, luminescence;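 active = inhibition above a set limit, the mean inhibition across all tested compounds plus 3 SD, cut at about 34% in these data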
HSP90 inh: HSP90 inhibitors, primary screen, cell lysate, luminescence; 290,000 compounds, 0.91% hits; Rabbit reticulocyte lysate, luciferase refolding luminescence, 3 h; AID 1789, 2009; Heat shock protein HSP 90 (rabbit reticulocyte lysate; luciferase refolding); inhibition, % at 5.6 µM;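 active = inhibition above the screen-wide mean plus 3 SD, computed separately per campaign, cut at about 16% in these data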;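 note: inhibitors lower the luminescence because luciferase stays unfolded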
STAT3 inh: IL-6 driven STAT3 reporter inhibitors, primary screen, U3A cells, luciferase, luminescence, MLSCN library. IL-6 STAT3-luciferase reporter; host cell line lacks STAT1. 190,000 compounds, 0.89% hits. inhibition, % at 5.5 µM. AID 862, 2007;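 active = inhibition above the mean inhibition across all screened compounds plus 3 SD, cut at about 44% in these data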
STAT3 act-1: IL-6 driven STAT3 reporter potentiators, primary screen, U3A cells, luciferase, luminescence, MLSCN library. IL-6 STAT3-luciferase reporter; 100% = signal with IL-6 EC80 alone. activation (% of control), % at 5.6 µM. 190,000 compounds, 0.91% hits. AID 871, 2007;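 active = activation above the screen-wide mean of compound activation plus 3 SD, cut at about 130% in these data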
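Material: human U3A cells carrying STAT3-luciferase construct. Measured by: reporter luminescence signal. Timing: compound 1 h, then IL-6 6 h at 37 °C.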
STAT3 act-2: STAT3 reporter potentiators, retest of hits, confirmation, U3A cells, luciferase, luminescence | shares compounds with STAT3 act-1 | IL-6 potentiation; U3A cells lack STAT1; 100 means same as IL-6 alone | potentiation (% of control), % at 5.7 µM | 1,200 compounds, 64% hits;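 active = percent activation of the STAT3 luciferase reporter above a set limit taken from the earlier primary screen, cut at about 130% in these data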
NFkB act 2: NF-kB reporter activators in human cells, counter-screen for STAT3 activator project; 1,200 compounds, 11% hits; NF-kappaB reporter activation; AID 1309, 2008; shares compounds with STAT3 act-1; activation (% of control), % at 5.7 µM; in the data active = activation above about 120%;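 note: reporter induced by TNF-alpha stimulation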
STAT1 act STAT3c: STAT1 reporter activators, IFN-gamma induced, counter-screen for STAT3 activator project, cell-based, NIH 3T3, luciferase luminescence. shares compounds with STAT3 act-1. NIH 3T3 STAT1-luciferase reporter. AID 1318, 2008. 1,200 compounds, 13% hits. activation (% of control), % at 5.7 µM;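 active = activation above the solvent-only control well mean plus 3 SD, set per screening run, cut at about 120% in these data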
Numbers stand for hits; - = inactive; . = no result given. In the library only some 2% were active in any assay of this set; here they are far more common.

SMILES	STAT1 blocker	HSP90 inh	STAT3 inh	STAT3 act-1	STAT3 act-2	NFkB act 2	STAT1 act STAT3c
Cc1ccc2[nH]c(C(=O)O)c(NC(=O)CN3CCN(c4cccc(C)c4C)CC3)c2c1	-	-	-	146.9	-	-	-
O=C(N/N=C/C1CC2CCC1C2)c1ccc2c(c1)OCO2 (configuration not stated)	-	-	-	-	.	.	.
Cn1c(SCC(=O)Nc2ccc3cn[nH]c3c2)nnc1-c1cnccn1	-	-	-	145	146	-	-
Oc1c(Cl)cc(Cl)cc1C1=NNC(c2ccc(Cl)cc2)C1 (configuration not stated)	-	-	-	152.0	147.1	-	-
Cc1cccc(-c2oc3ccccc3c2C#CCCO)c1	.	-	.	.	.	.	.
N#Cc1ccsc1NC(=O)CSc1ncnc2ccccc12	-	-	-	147.5	144.1	-	-
COc1ccc(NC(=O)c2[nH]c(C)c(C(C)=O)c2C)cc1	-	-	-	142.8	158.6	121.1	128.8
Nc1cc(=O)[nH]c(=O)n1CCCc1ccccc1	.	-	.	.	.	.	.
COc1ccccc1C(CNc1ccc(S(=O)(=O)N2CCCC2)cc1[N+](=O)[O-])N(C)C (configuration not stated)	.	-	.	.	.	.	.
CC(=O)c1cc(C(=O)N2CCc3c([nH]c4ccccc34)C2CC(C)C)[nH]n1 (configuration not stated)	-	-	-	145	143	-	-
O=C(NCCSc1c[nH]c2ccccc12)c1c(F)cccc1F	-	-	.	.	.	.	.
Cc1nn(CC(=O)NCc2ccccc2F)c(C)c1[N+](=O)[O-]	-	-	-	-	.	.	.
N/C(=N\OC(=O)c1cc(Cl)ccc1Cl)c1cccnc1	-	-	-	162.8	152.0	120.9	134.9
COc1cc(-c2nnc(CSc3nc4ccccc4s3)o2)cc(OC)c1OC	-	-	-	137	-	-	-
CCC(CC)NC(=O)Cc1ccccc1[N+](=O)[O-]	-	-	-	138	140	-	-
Cc1cccc2nc(CSc3nc4[nH]ncc4c(=O)n3-c3ccccc3Cl)cc(=O)n12	-	-	-	136	152	-	-
O=C(CCl)N1CCCC1c1ccc2c(c1)OCCO2 (configuration not stated)	.	-	.	.	.	.	.
CC(C)CC(=O)NC(=S)Nc1nc(-c2ccccc2)cs1	-	-	-	144	140	-	-
O=C(Nc1ccc2oc(-c3ccccc3)nc2c1)c1cccs1	-	-	-	-	.	.	.
CN1C(=O)c2ccccc2C(C(=O)NCCCN2CCCC2=O)C1c1c[nH]c2ccccc12 (configuration not stated)	-	-	-	152	136	-	-
CCc1ccc2c(c1)C(=O)c1ccccc1C2=O	-	-	-	142	151	131	165
COc1ccc(-c2nnc(-c3ccc(F)cc3)o2)cc1	.	-	.	.	.	.	.
CCCCN1C(=O)C(O)=C(C(C)=O)C1c1ccccc1[N+](=O)[O-] (configuration not stated)	-	-	-	-	.	.	.
COc1cccc2sc(Nc3nnc(-c4ccc(F)cc4)o3)nc12	-	-	-	159	148	-	-
O=C(N/N=C/c1cn(-c2ccccc2)nc1-c1cc2ccccc2o1)c1cccnc1	-	-	-	159	179	138	204
SMILES	STAT1 blocker	HSP90 inh	STAT3 inh	STAT3 act-1	STAT3 act-2	NFkB act 2	STAT1 act STAT3c
Cc1cc(NC(=O)C2CC2)n(-c2nc3ccccc3s2)n1	-	-	-	160	154	-	-
COc1ccc(C(=O)Nc2cccc(N(C)S(C)(=O)=O)c2)cc1OC	-	-	-	-	.	.	.
COc1ccc(C(=O)CNc2ccc3ccccc3c2)cc1	-	-	-	142	-	-	-
Cc1nn(-c2ccccc2)c2sc(C(=O)N3CCOCC3)cc12	-	-	-	177	189	129	135
O=C(NCCSc1c[nH]c2ccccc12)c1ccco1	-	-	-	140	-	-	133
Nc1ccccc1C(=O)N1CCc2ccccc21	.	-	.	.	.	.	.
Cn1c(SCC(=O)Nc2ccc3cn[nH]c3c2)nnc1-c1cccs1	-	-	-	162	149	-	-
CC1=C(C)C(=O)C(N2CCOCC2)=CC1=O	-	-	-	143	139	-	-
COc1cc(/C=C2\SC(N)=NC2=O)ccc1OCC(=O)Nc1ccc(C)cc1	-	-	-	643	435	130	-
Clc1cccc(Cl)c1Cn1cnc2c(N3CCCCCC3)ncnc21	-	-	-	138	139	-	-
O=C(Nc1ccccc1)c1ccc2ccccc2n1	-	-	-	153	188	141	176
COc1ccccc1NC(=O)c1cc(Br)ccc1Cl	-	-	-	-	.	.	.
C=CCN(C(=O)CCC(=O)Nc1cc(C)on1)C(C(=O)NC1CCCC1)c1ccc(C)cc1 (configuration not stated)	.	-	.	.	.	.	.
Cn1nc(CC(=O)N2CCN(c3ccccc3)CC2)c2ccccc2c1=O	-	-	-	-	.	.	.
CC1(c2cccc(Br)c2)NC(=O)N(CC(=O)Nc2ccc(S(N)(=O)=O)cc2)C1=O (configuration not stated)	.	-	.	.	.	.	.
CC1CC(C)CN(S(=O)(=O)c2cc3c(cc2Cl)NC(=O)CO3)C1 (configuration not stated)	.	-	.	.	.	.	.
Fc1ccc(CNC(=S)Nc2ccc(Cl)cc2Cl)cc1	-	-	-	-	.	.	.
O=C(COc1ccccc1)Nc1ccc(-c2nnc(-c3ccco3)o2)cc1	-	-	-	-	.	.	.
CCCCCC(=O)Nc1nc(C)c(-c2csc(Nc3ccccc3OC)n2)s1	-	-	-	-	.	.	.
Cc1ccc(-n2nc(C)c3c2OC(N)=C(C#N)C3c2cccs2)cc1 (configuration not stated)	-	-	-	142	157	-	-
O=C(Nc1ccc(-c2nc3ccccc3o2)cc1)c1ccc2c(c1)OCO2	-	-	-	-	.	.	.
COC(=O)c1cccc(C(=O)Nc2cnc3ccccc3c2)n1	-	-	-	183	162	-	122
CSCC(C)N1CCC(CCC(=O)NC2CC2)CC1 (configuration not stated)	.	-	.	.	.	.	.
CC1=NOC(=O)/C1=C\c1ccc(-c2ccc(Br)cc2)o1	-	-	-	136	-	-	-
O=C(c1cccs1)N1CCN(c2cc(Cl)ccc2Cl)CC1	.	-	.	.	.	.	.
Cc1nn(CC(=O)NCc2cc3ccccc3[nH]2)c(C)c1[N+](=O)[O-]	-	-	-	138.4	161.2	-	-
O=C(N/N=C/c1ccc(Br)cc1)c1ccccc1-n1cccc1	-	-	-	148.4	-	-	-
